# Measurements as given in ChEMBL document CHEMBL1156918, “5-Modified-2'-dU and 2'-dC as mutagenic anti HIV-1 proliferation agents: synthesis and activity” (J Med Chem, 2010).
# Active and inactive are the calls of the source. No cut-off for these calls is given here.
# System: Human immunodeficiency virus 1
# Experiment: Antiviral activity against HIV1 LAI in human CEM-SS cells assessed as RT activity after 4 to 8 serial passages with uninfected cells by serial passage experiment
# Format: functional, organism-based
# Conditions: not given
# Method in brief: (§1)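 HIV-1 LAI at multiplicity 0.01 added to 2.5×10^5 CEM-SS cells in RPMI, 4 h at 37 °C. Cells washed twice in PBS, resuspended in 1 mL medium with or without analogue at 200 μM (100 μM where cytotoxicity required). Every 4 days an equal supernatant volume went to fresh CEM-SS cells, for eight cycles. RT activity in supernatants read at each passage.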
row,Structure (SMILES),Activity
1,NC(=O)Cc1cn([C@H]2C[C@H](O)[C@@H](CO)O2)c(=O)[nH]c1=O,Active
2,O=c1[nH]c(=O)n([C@H]2C[C@H](O)[C@@H](CO)O2)cc1CO,Active
3,NC(=O)c1cn([C@H]2C[C@H](O)[C@@H](CO)O2)c(=O)[nH]c1=O,Active
4,Nc1nc(=O)n([C@H]2C[C@H](O)[C@@H](CO)O2)cc1CO,Active

# System: Human immunodeficiency virus 1
# Experiment: Antiviral activity against HIV1 LAI in human CEM-SS cells assessed as RT activity after 4 serial passages with uninfected cells by serial passage experiment
# Format: functional, organism-based
# Conditions: not given
# Method in brief: as §1
row,Structure (SMILES),Activity
1,NC(=O)Cc1cn([C@H]2C[C@H](O)[C@@H](CO)O2)c(=O)[nH]c1=O,inactive
2,O=c1[nH]c(=O)n([C@H]2C[C@H](O)[C@@H](CO)O2)cc1CO,inactive
3,NC(=O)c1cn([C@H]2C[C@H](O)[C@@H](CO)O2)c(=O)[nH]c1=O,inactive
4,Nc1nc(=O)n([C@H]2C[C@H](O)[C@@H](CO)O2)cc1CO,inactive

# System: Human immunodeficiency virus 1
# Experiment: Antiviral activity against HIV1 LAI in human CEM-SS cells assessed as RT activity after 8 serial passages with uninfected cells by serial passage experiment
# Format: functional, organism-based
# Conditions: not given
# Method in brief: as §1
row,Structure (SMILES),Activity
1,NC(=O)Cc1cn([C@H]2C[C@H](O)[C@@H](CO)O2)c(=O)[nH]c1=O,Active
2,O=c1[nH]c(=O)n([C@H]2C[C@H](O)[C@@H](CO)O2)cc1CO,Active

# System: Human immunodeficiency virus 1
# Experiment: Induction of mutation in HIV1 LAI in human CEM-SS cells after 7 passages with uninfected cells
# Format: functional, organism-based
# Conditions: not given
row,Structure (SMILES),Activity
1,NC(=O)Cc1cn([C@H]2C[C@H](O)[C@@H](CO)O2)c(=O)[nH]c1=O,inactive
2,NC(=O)c1cn([C@H]2C[C@H](O)[C@@H](CO)O2)c(=O)[nH]c1=O,inactive

# System: Human immunodeficiency virus 1
# Experiment: Antiviral activity against HIV1 3B in human MT4 cells assessed as RT activity after 5 days by single passage assay
# Format: functional, organism-based
# Conditions: Human immunodeficiency virus 1, 3B, MT4, 120 h
# Method in brief: (§2)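 MT-4 cells kept in RPMI 1640 with 10% FCS, penicillin, streptomycin and glutamine at 37 °C, 5% CO2. Infected with HIV-1 IIIB at 5 TCID50, 30 min adsorption, washed, resuspended at 10^5 cells/mL with serial compound dilutions. After 5 days, RT activity in the medium was measured. IC50 came from a median-effect plot. AZT was the positive control. Run twice.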
row,Structure (SMILES),IC50 [µM]
1,NC(=O)Cc1cn([C@H]2C[C@H](O)[C@@H](CO)O2)c(=O)[nH]c1=O,> 200
2,O=c1[nH]c(=O)n([C@H]2C[C@H](O)[C@@H](CO)O2)cc1O,> 200
3,Cc1cn([C@H]2C[C@H](N=[N+]=[N-])[C@@H](CO)O2)c(=O)[nH]c1=O [ZIDOVUDINE],0.018
4,NC(=O)Cc1cn([C@H]2C[C@H](O)[C@@H](CO)O2)c(=O)nc1N,> 200
5,O=c1[nH]c(=O)n([C@H]2C[C@H](O)[C@@H](CO)O2)cc1CO,> 130
6,NC(=O)c1cn([C@H]2C[C@H](O)[C@@H](CO)O2)c(=O)[nH]c1=O,> 200
7,Nc1nc(=O)n([C@H]2C[C@H](O)[C@@H](CO)O2)cc1CO,> 200
8,NC(=O)c1cn([C@H]2C[C@H](O)[C@@H](CO)O2)c(=O)nc1N,> 200
9,NC(=O)Cn1c(=O)ccn([C@H]2C[C@H](O)[C@@H](CO)O2)c1=O,> 200

# System: Human immunodeficiency virus 1
# Experiment: Antiviral activity against HIV1 LAI in human CEM-SS cells assessed as RT activity after 5 days by single passage assay
# Format: functional, organism-based
# Conditions: Human immunodeficiency virus 1, LAI, 120 h
# Method in brief: as §2, with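 “CEM-SS cells” for “MT-4 cells”, “HIV-1 LAI” for “HIV-1 IIIB”, “at 20” for “at 5”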
row,Structure (SMILES),IC50 [µM]
1,NC(=O)Cc1cn([C@H]2C[C@H](O)[C@@H](CO)O2)c(=O)[nH]c1=O,> 200
2,O=c1[nH]c(=O)n([C@H]2C[C@H](O)[C@@H](CO)O2)cc1O,> 200
3,NC(=O)Cc1cn([C@H]2C[C@H](O)[C@@H](CO)O2)c(=O)nc1N,> 200
4,O=c1[nH]c(=O)n([C@H]2C[C@H](O)[C@@H](CO)O2)cc1CO,30
5,NC(=O)c1cn([C@H]2C[C@H](O)[C@@H](CO)O2)c(=O)[nH]c1=O,> 200
6,Nc1nc(=O)n([C@H]2C[C@H](O)[C@@H](CO)O2)cc1CO,24
7,NC(=O)c1cn([C@H]2C[C@H](O)[C@@H](CO)O2)c(=O)nc1N,> 200
8,NC(=O)Cn1c(=O)ccn([C@H]2C[C@H](O)[C@@H](CO)O2)c1=O,> 200

# System: not listed separately
# Experiment: Cytotoxicity against human CEM-SS cells by MTT assay
# Format: cell-based
# Conditions: not given
# Method in brief: (§3)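 Uninfected cells grown at 37 °C, 5% CO2, in RPMI 1640 with 10% FCS, penicillin, streptomycin and glutamine, were incubated with a range of compound concentrations (up to 200 μM), run alongside the 5-day antiviral assay. Viability was read as MTT reduction to formazan by OD at 540 nm. CC50 was taken from a median effect plot of the dose-effect data.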
row,Structure (SMILES),CC50 [µM]
1,NC(=O)Cc1cn([C@H]2C[C@H](O)[C@@H](CO)O2)c(=O)[nH]c1=O,> 200
2,O=c1[nH]c(=O)n([C@H]2C[C@H](O)[C@@H](CO)O2)cc1O,> 200
3,Cc1cn([C@H]2C[C@H](N=[N+]=[N-])[C@@H](CO)O2)c(=O)[nH]c1=O [ZIDOVUDINE],> 1
4,NC(=O)Cc1cn([C@H]2C[C@H](O)[C@@H](CO)O2)c(=O)nc1N,> 200
5,O=c1[nH]c(=O)n([C@H]2C[C@H](O)[C@@H](CO)O2)cc1CO,120
6,NC(=O)c1cn([C@H]2C[C@H](O)[C@@H](CO)O2)c(=O)[nH]c1=O,> 200
7,Nc1nc(=O)n([C@H]2C[C@H](O)[C@@H](CO)O2)cc1CO,> 200
8,NC(=O)c1cn([C@H]2C[C@H](O)[C@@H](CO)O2)c(=O)nc1N,> 200
9,NC(=O)Cn1c(=O)ccn([C@H]2C[C@H](O)[C@@H](CO)O2)c1=O,> 200

# System: not listed separately
# Experiment: Cytotoxicity against human MT4 cells by MTT assay
# Format: cell-based
# Conditions: not given
# Method in brief: as §3
row,Structure (SMILES),CC50 [µM]
1,NC(=O)Cc1cn([C@H]2C[C@H](O)[C@@H](CO)O2)c(=O)[nH]c1=O,> 200
2,O=c1[nH]c(=O)n([C@H]2C[C@H](O)[C@@H](CO)O2)cc1O,> 200
3,Cc1cn([C@H]2C[C@H](N=[N+]=[N-])[C@@H](CO)O2)c(=O)[nH]c1=O [ZIDOVUDINE],> 1
4,NC(=O)Cc1cn([C@H]2C[C@H](O)[C@@H](CO)O2)c(=O)nc1N,> 200
5,O=c1[nH]c(=O)n([C@H]2C[C@H](O)[C@@H](CO)O2)cc1CO,130
6,NC(=O)c1cn([C@H]2C[C@H](O)[C@@H](CO)O2)c(=O)[nH]c1=O,> 200
7,Nc1nc(=O)n([C@H]2C[C@H](O)[C@@H](CO)O2)cc1CO,> 200
8,NC(=O)c1cn([C@H]2C[C@H](O)[C@@H](CO)O2)c(=O)nc1N,> 200
9,NC(=O)Cn1c(=O)ccn([C@H]2C[C@H](O)[C@@H](CO)O2)c1=O,> 200
